Molecular target: 5-hydroxytryptamine receptor 2B (Rattus norvegicus) (UniProt P30994)
Experiment: Binding affinity analysed for 5-HT 2B receptor in rat stomach fundus
Assay type: tissue-based
How it was run: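 Rat stomach fundus strips (5HT2B): isometric contraction recorded as grams of force. Control cumulative serotonin concentration–response curve, then 1 h incubation with a single antagonist concentration per tissue, then serotonin curve repeated. K_B = [B]/(dose ratio − 1), where dose ratio is agonist ED50 with antagonist over control ED50. Reported as −log K_B.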

Chain of 5-hydroxytryptamine receptor 2B (Rattus norvegicus) (P30994 whole entry): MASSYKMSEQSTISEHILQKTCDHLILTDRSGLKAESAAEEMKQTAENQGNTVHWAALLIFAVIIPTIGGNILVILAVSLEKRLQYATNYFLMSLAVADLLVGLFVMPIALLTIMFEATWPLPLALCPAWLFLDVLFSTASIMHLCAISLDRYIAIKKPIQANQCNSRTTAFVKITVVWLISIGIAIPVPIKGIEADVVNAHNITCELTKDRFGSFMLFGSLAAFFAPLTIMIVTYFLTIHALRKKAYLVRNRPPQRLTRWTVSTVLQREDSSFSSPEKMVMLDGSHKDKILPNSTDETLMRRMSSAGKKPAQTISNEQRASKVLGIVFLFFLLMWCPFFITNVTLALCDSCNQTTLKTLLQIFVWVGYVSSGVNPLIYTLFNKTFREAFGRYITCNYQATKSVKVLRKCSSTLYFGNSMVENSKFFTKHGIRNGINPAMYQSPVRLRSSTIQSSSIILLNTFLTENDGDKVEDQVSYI

Compound | -Log KB
COc1ccc(CC2NCCc3c2[nH]c2ccc(C)c(F)c32)cc1OC (stereo unspecified) | 9.3
COc1ccc(CC2NCCc3c2[nH]c2ccc(I)cc32)cc1OC (stereo unspecified) | 9.52
COc1ccc(CC2NCCc3c2[nH]c2c(C)cccc32)cc1OC (stereo unspecified) | 9
Cc1ccc2[nH]c3c(c2c1)CCNC3CC1CCCCC1 (stereo unspecified) | 8.32
COc1ccc(CC2NCCc3c2[nH]c2ccc(OCc4ccccc4)cc32)cc1OC (stereo unspecified) | 6.73
Cc1ccc2[nH]c3c(c2c1)CCNC3Cc1cccc(C(F)(F)F)c1 (stereo unspecified) | 8.91
CCCCc1ccc2[nH]c3c(c2c1)CCNC3Cc1ccc(OC)c(OC)c1 (stereo unspecified) | < 7.5
COc1ccc(CC2NCCc3c2[nH]c2c3ccc3ccccc32)cc1OC (stereo unspecified) | 9.22
COc1ccc(CC2NCCc3c2[nH]c2ccccc32)c(Cl)c1OC (stereo unspecified) | 9.27
CCc1ccc2c(c1)C1CCNC(Cc3cccc4ccccc34)C1N2 (stereo unspecified) | 9.65
COc1ccc(CC2NCCc3c2[nH]c2c(Br)cc(C)cc32)cc1OC (stereo unspecified) | 8.92
COc1ccc(CCC2NCCc3c2[nH]c2ccccc32)cc1OC (stereo unspecified) | 7.07
Cc1ccc2c(c1Br)NC1C(Cc3cccc4ccccc34)NCCC21 (stereo unspecified) | 8.56
CCc1ccc2[nH]c3c(c2c1)CCNC3Cc1ccc(OC)c(OC)c1 (stereo unspecified) | 9.46
COc1ccc(CC2c3[nH]c4ccc(C)cc4c3CCN2C)c(Cl)c1OC (stereo unspecified) | 8.4
COc1ccc(CC2NCCc3c2[nH]c2ccc(Br)cc32)cc1OC (stereo unspecified) | 8.8
Cc1cc(NC(=O)Nc2ccc3c(ccn3C)c2)sn1 | 7.95
Brc1cccc2c1NC1C(Cc3cccc4ccccc34)NCCC21 (stereo unspecified) | 9.1
COc1ccc(CC2NCCc3c2[nH]c2c(Br)c(C)ccc32)cc1OC (stereo unspecified) | 9.02
COc1ccc(CC2NCCc3c2[nH]c2ccc(C4CCCCC4)cc32)cc1OC (stereo unspecified) | < 7.5
Cc1ccc(CC2NCCc3c2[nH]c2ccccc32)cc1 (stereo unspecified) | 7.84
c1ccc2cc(CC3NCCc4c3[nH]c3ccccc43)ccc2c1 (stereo unspecified) | 7.84
Cc1ccc2[nH]c3c(c2c1)CCNC3Cc1cc(F)cc(F)c1 (stereo unspecified) | 9.05
COc1ccc(CC2NCCc3c2[nH]c2ccc(C)cc32)cc1F (stereo unspecified) | 9.42
COc1ccc(CC2NCCc3c2[nH]c2ccc(F)cc32)cc1OC (stereo unspecified) | 8.49

Compound | -Log KB
Cc1ccc2[nH]c3c(c2c1)CCNC3Cc1ccc(F)c(F)c1 (stereo unspecified) | 8.47
COc1cc(CC2NCCc3c2[nH]c2ccc(C)cc32)cc(I)c1OC (stereo unspecified) | 8.12
O=C(O)c1ccc2c(c1)C1CCNC(Cc3cccc4ccccc34)C1N2 (stereo unspecified) | < 7.5
COc1ccc(CC2NCC(C)c3c2[nH]c2c(C)cccc32)cc1OC (stereo unspecified) | 9.29
COc1ccc(CC2c3c(c4cc(C)ccc4n3C)CCN2C)c(Cl)c1OC (stereo unspecified) | < 7.52
CCCc1ccc2[nH]c3c(c2c1)CCNC3Cc1ccc(OC)c(OC)c1 (stereo unspecified) | 8.64
COc1ccc(CC2NCCc3c2[nH]c2cc(C)c(C)cc32)cc1OC (stereo unspecified) | 9.71
COc1ccc2c3c([nH]c2c1)C(Cc1ccc(OC)c(OC)c1)NCC3 (stereo unspecified) | 7.31
COc1ccc(CC2NCCc3c2[nH]c2ccc(C)cc32)c(Cl)c1OC (stereo unspecified) | 9.8
COC1=CC=C(CC2NCCc3c2n(C)c2ccc(C)cc32)CC1OC (stereo unspecified) | < 7.52
CCOc1ccc(CC2NCCc3c2[nH]c2ccccc32)cc1OCC (stereo unspecified) | 8.57
COc1ccc(CC2NCCc3c2[nH]c2ccc(SC)cc32)cc1OC (stereo unspecified) | 9.56
COc1ccc(CC2NCCc3c2[nH]c2ccccc32)cc1 (stereo unspecified) | 8.09
Cc1ccc2[nH]c3c(c2c1)CCN(C)C3Cc1cccc2ccccc12 (stereo unspecified) | 7.52
CN1CC[C@@H]2CN3CCc4cccc(c43)[C@@H]2C1 | 7.34
Cc1cc(Br)c2c(c1)C1CCNC(Cc3cccc4ccccc34)C1N2 (stereo unspecified) | 8.82
COc1ccc(CC2NCCc3c2[nH]c2c(F)cc(F)cc32)cc1OC (stereo unspecified) | 9.6
COc1ccc(C2NCCc3c2[nH]c2ccccc32)cc1OC (stereo unspecified) | < 6.53
COc1ccc(CC2NCCc3c2[nH]c2ccc(C)cc32)c(Br)c1OC (stereo unspecified) | 9.7
COc1ccc(CC2NCCc3c2[nH]c2ccc(Cl)cc32)cc1OC (stereo unspecified) | 8.36
COc1cc(CC2NCCc3c2[nH]c2ccc(C)cc32)cc(N)c1OC (stereo unspecified) | 8.89
COc1cc2c(cc1OC)CN1CCc3c([nH]c4ccccc34)[C@@H]1C2 | < 6.52
c1ccc2c3c([nH]c2c1)C(Cc1ccc2c(c1)OCO2)NCC3 (stereo unspecified) | 8.4
COc1cc(CC2NCCc3c2[nH]c2ccccc32)cc(OC)c1OC (stereo unspecified) | 8.1
COc1ccc(CC2NCCc3c2[nH]c2c(C)cc(C)cc32)cc1OC (stereo unspecified) | 9.61

Compound | -Log KB
COc1ccc(OC)c(CC2NCCc3c2[nH]c2ccccc32)c1 (stereo unspecified) | 7.75
Cc1ccc2[nH]c3c(c2c1)CCNC3Cc1ccc(C)c(C)c1 (stereo unspecified) | 9.06
COc1ccc(CC2NCCc3c2[nH]c2cc(C)cc(C)c32)cc1OC (stereo unspecified) | 9.34
COc1ccc(CC2NCCc3c2[nH]c2ccccc32)cc1OC (stereo unspecified) | 9.17
c1ccc2c3c([nH]c2c1)CNCC3 | < 5.52
COc1cccc2c1NC1C(Cc3cccc4ccccc34)NCCC21 (stereo unspecified) | 9.72
COC(=O)[C@@H]1[C@H]2C[C@H]3c4[nH]c5ccccc5c4CCN3C[C@@H]2CC[C@@H]1O | 6.92
c1ccc2c(CC3NCCc4c3[nH]c3ccccc43)cccc2c1 (stereo unspecified) | 9.35
c1ccc(CC2NCCc3c2[nH]c2ccccc32)cc1 (stereo unspecified) | 7.61
COc1ccc(CC2NCCc3c2[nH]c2ccc(C)cc32)c(N)c1OC (stereo unspecified) | 9.02
COc1ccc(CC2(C)NCCc3c2[nH]c2ccc(C)cc32)cc1OC (stereo unspecified) | < 7.52
COc1cccc(CC2NCCc3c2[nH]c2ccccc32)c1 (stereo unspecified) | 8.04
Clc1ccc(CC2NCCc3c2[nH]c2ccccc32)cc1Cl (stereo unspecified) | 8.22
Cn1ccc2cc(NC(=O)Nc3cccnc3)ccc21 | 7.4
COc1ccc(CC2NCCc3c2[nH]c2c(C)c(C)ccc32)cc1OC (stereo unspecified) | 10.1
COc1ccc2[nH]c3c(c2c1)CCNC3Cc1ccc(OC)c(OC)c1 (stereo unspecified) | 8.48
COc1ccc(CC2NCCc3c2[nH]c2ccc(-c4ccccc4)cc32)cc1OC (stereo unspecified) | < 7
COc1ccc(CN2CCc3c([nH]c4ccccc34)C2)cc1OC | < 5.52
c1ccc2c3c([nH]c2c1)[C@@H]1C[C@@H]2CCCC[C@H]2CN1CC3 | 7.26
COc1ccc(CC2NCCc3c2[nH]c2ccc(C)cc32)cc1O (stereo unspecified) | 9.23
COc1cc(CC2NCCc3c2[nH]c2ccc(C)cc32)cc([N+](=O)[O-])c1OC (stereo unspecified) | 8.55
Clc1ccc2c(c1)C1CCNC(Cc3cccc4ccccc34)C1N2 (stereo unspecified) | 9.16
Cn1ccc2cc3c(cc21)CCN3C(=O)Nc1cccnc1 | 8.48
COc1ccc(CC2NCCc3c2[nH]c2ccc(C)cc32)c([N+](=O)[O-])c1OC (stereo unspecified) | 9.16
COc1ccc(CC2NCCc3c2[nH]c2ccc(C(C)C)cc32)cc1OC (stereo unspecified) | 8.5

Molecular target: Serotonin receptor 2a and 2b (5HT2A and 5HT2B) (Rattus norvegicus) (UniProt P30994+P14842)
Experiment: Relative binding to serotonin receptors 5-HT-2B and 5-HT-2A (Ratio of […] Ki)
Assay type: protein assay

Chain of Serotonin receptor 2a and 2b (5HT2A and 5HT2B) (Rattus norvegicus) (P14842 whole entry, looked up): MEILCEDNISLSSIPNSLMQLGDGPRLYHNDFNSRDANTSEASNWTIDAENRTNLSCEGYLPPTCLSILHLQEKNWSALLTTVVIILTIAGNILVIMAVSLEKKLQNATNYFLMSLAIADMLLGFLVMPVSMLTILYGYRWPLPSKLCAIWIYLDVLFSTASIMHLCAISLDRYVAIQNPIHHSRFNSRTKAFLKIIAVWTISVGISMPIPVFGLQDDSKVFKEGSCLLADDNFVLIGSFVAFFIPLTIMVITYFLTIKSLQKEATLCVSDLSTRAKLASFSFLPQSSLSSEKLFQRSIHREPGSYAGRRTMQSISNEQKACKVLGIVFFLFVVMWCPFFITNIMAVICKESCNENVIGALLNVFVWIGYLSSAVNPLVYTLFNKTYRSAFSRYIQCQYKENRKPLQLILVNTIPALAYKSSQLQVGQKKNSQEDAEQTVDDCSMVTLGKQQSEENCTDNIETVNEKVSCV
Chain of Serotonin receptor 2a and 2b (5HT2A and 5HT2B) (Rattus norvegicus) (P30994 whole entry, looked up): as the sequence (P30994 whole entry) above

Compound | Ratio
COc1ccc(CC2NCCc3c2[nH]c2c(Br)c(C)ccc32)cc1OC (stereo unspecified) | 3.09
COc1ccc(CC2NCCc3c2[nH]c2ccc(C)cc32)c(Br)c1OC (stereo unspecified) | 83.2
COc1ccc(CC2NCCc3c2[nH]c2ccccc32)cc1OC (stereo unspecified) | 97.7
Cn1ccc2cc(NC(=O)Nc3cccnc3)ccc21 | > 158
COc1ccc(CC2NCCc3c2[nH]c2c(C)c(C)ccc32)cc1OC (stereo unspecified) | 115

Species: Rattus norvegicus
Experiment: Relative binding to serotonin receptors 5-HT-2B to 5-HT2C (Ratio of […] Ki)

Compound | Ratio
COc1ccc(CC2NCCc3c2[nH]c2c(Br)c(C)ccc32)cc1OC (stereo unspecified) | 2.14
COc1ccc(CC2NCCc3c2[nH]c2ccc(C)cc32)c(Br)c1OC (stereo unspecified) | 93.3
COc1ccc(CC2NCCc3c2[nH]c2ccccc32)cc1OC (stereo unspecified) | 186
Cn1ccc2cc(NC(=O)Nc3cccnc3)ccc21 | 3.5
COc1ccc(CC2NCCc3c2[nH]c2c(C)c(C)ccc32)cc1OC (stereo unspecified) | 102

Molecular target: 5-hydroxytryptamine receptor 2A (Rattus norvegicus) (UniProt P14842)
Experiment: Binding affinity analysed towards 5-HT 2A in rat jugular vein
How it was run: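 Rat external jugular vein (5HT2A), cannulated in situ and kept in Krebs' bicarbonate buffer; isometric contraction recorded. Control cumulative serotonin curve, 1 h with one antagonist concentration per tissue, serotonin curve repeated. K_B = [B]/(dose ratio − 1) from the agonist ED50 shift. Expressed as −log K_B.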

Chain of 5-hydroxytryptamine receptor 2A (Rattus norvegicus) (P14842 whole entry): as the sequence (P14842 whole entry, looked up) above

Compound | -Log KB
COc1ccc(CC2NCCc3c2[nH]c2ccccc32)cc1OC (stereo unspecified) | 7.43

Molecular target: T1, 5-hydroxytryptamine receptor 2A (Rattus norvegicus, UniProt P14842)
Experiment: Binding affinity analysed on 5-HT 2A in rat […].
Assay type: tissue-based

T1 sequence (P14842 whole entry): as the sequence (P14842 whole entry, looked up) above

Compound | Ki [nM]
CN1CC[C@@H]2CN3CCc4cccc(c43)[C@@H]2C1 | 631

Molecular target: T1, 5-hydroxytryptamine receptor 2A
Experiment: Binding affinity for 5-HT 2A in rat […]
Assay type: tissue-based

Compound | Ki [nM]
COc1ccc(CC2NCCc3c2[nH]c2c(Br)c(C)ccc32)cc1OC (stereo unspecified) | 2.95
COc1ccc(CC2NCCc3c2[nH]c2ccc(C)cc32)cc1OC (stereo unspecified) | 22.4
COc1ccc(CC2NCCc3c2[nH]c2cc(C)c(C)cc32)cc1OC (stereo unspecified) | 4.68
COc1ccc(CC2NCCc3c2[nH]c2ccc(C)cc32)c(Cl)c1OC (stereo unspecified) | 19.5
COc1ccc(CC2NCCc3c2[nH]c2ccc(C)cc32)c(Br)c1OC (stereo unspecified) | 16.6
COc1ccc(CC2NCCc3c2[nH]c2ccccc32)cc1OC (stereo unspecified) | 66.1
Cn1ccc2cc(NC(=O)Nc3cccnc3)ccc21 | > 6310
COc1ccc(CC2NCCc3c2[nH]c2c(C)c(C)ccc32)cc1OC (stereo unspecified) | 8.71

Molecular target: 5-hydroxytryptamine receptor 2A (Rattus norvegicus) (UniProt P14842)
Experiment: not given

Compound | -Log KB
COC(=O)[C@@H]1[C@H]2C[C@H]3c4[nH]c5ccccc5c4CCN3C[C@@H]2CC[C@@H]1O | 6.37

Molecular target: 5-hydroxytryptamine receptor 2A (Rattus norvegicus) (UniProt P14842)
Experiment: not given
Remark: another data set of the same source

Compound | -Log KB
COc1ccc(CC2NCCc3c2[nH]c2ccc(C)cc32)c(Cl)c1OC (stereo unspecified) | 8.14

Molecular target: 5-HT2C receptor (Mus musculus)
Experiment: Binding affinity towards 5-HT 2C receptor of mouse

Compound | Ki [nM]
COc1ccc(CC2NCCc3c2[nH]c2c(Br)c(C)ccc32)cc1OC (stereo unspecified) | 2.04
COc1ccc(CC2NCCc3c2[nH]c2ccc(C)cc32)c(Br)c1OC (stereo unspecified) | 18.6
COc1ccc(CC2NCCc3c2[nH]c2ccccc32)cc1OC (stereo unspecified) | 126
COc1ccc(CC2NCCc3c2[nH]c2c(C)c(C)ccc32)cc1OC (stereo unspecified) | 7.76
